Compound activity as filed in PubChem BioAssay.
Shown are actives, neighbours in structure and some others; about 4.4% of the full set was active somewhere.
AHR activator – AHR activators, primary screen, cell-based, luminescence, luciferase reporter, human; Aryl hydrocarbon receptor (Homo sapiens), P35869; AHR-responsive luciferase reporter cells; activation, % at 5 µM; 320,000 tested, 2.5% active; AID 2796, 2010; in the data active = activation above about 47%;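 also: 0% = vehicle wells and 100% = reference agonist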
TbMetRS inhib – T. brucei MetRS inhibitors, primary screen, biochemical, luminescence; 360,000 tested, 0.4% active; AID 624268, 2012; methionyl-tRNA synthetase (Trypanosoma brucei brucei); inhibition, % at 11.9 µM; purified T. brucei MetRS, ATP depletion, Kinase-Glo luminescence;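 active = inhibition above a per-plate cutoff of the control wells' mean inhibition plus 3 SD, cut at about 5.5% in these data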;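 also: 0% = DMSO wells median and 100% = median of wells with control inhibitor compound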
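Material – parasite MetRS enzyme · Medium – HEPES-MgCl2-KCl buffer plus DTT, spermine, BSA, pyrophosphatase · Reagent – ATP, methionine and E. coli bulk tRNA substrates · Times – 15 min enzyme-compound preincubation, 2 h reaction, 10 min detection, 25 °C · Measured by – luminescence of leftover ATP · Evaluation – percent inhibition relative to median high and low control wells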
HTR2A ag – mouse Htr2a agonists via beta-arrestin recruitment, primary screen, cell-based, luminescence; activation, % at 7.6 µM; 360,000 tested, 0.66% active; CHO-K1 mHTR2A beta-arrestin complementation; percent of 30 µM serotonin response; AID 624169, 2012;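 active = activation above a run cutoff, the mean activation of all tested compounds plus 3 SD, cut at about 14% in these data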;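 also: 0% = plate median of compound wells and 100% = 30 µM serotonin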
Target sequence (P35363 whole entry, looked up): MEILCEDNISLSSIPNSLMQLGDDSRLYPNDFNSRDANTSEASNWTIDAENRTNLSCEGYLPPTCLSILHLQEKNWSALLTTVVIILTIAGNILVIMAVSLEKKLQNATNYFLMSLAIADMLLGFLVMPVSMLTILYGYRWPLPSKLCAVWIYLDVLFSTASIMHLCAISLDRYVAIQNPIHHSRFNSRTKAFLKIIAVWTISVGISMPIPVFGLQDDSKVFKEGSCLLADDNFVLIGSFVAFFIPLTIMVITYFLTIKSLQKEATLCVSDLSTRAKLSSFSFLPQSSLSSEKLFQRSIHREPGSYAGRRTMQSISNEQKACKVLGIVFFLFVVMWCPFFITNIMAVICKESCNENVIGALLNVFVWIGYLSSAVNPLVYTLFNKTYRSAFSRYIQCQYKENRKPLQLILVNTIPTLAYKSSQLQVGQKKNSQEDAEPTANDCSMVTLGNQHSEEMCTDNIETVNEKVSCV
bovine MsrA act – bovine MsrA enzyme activators, primary screen, biochemical, absorbance, HTS | Methionine sulfoxide reductase A (Bos taurus) | 360,000 tested, 0.3% active | activation, % at 10.6 µM | purified bovine MsrA, absorbance read-out | AID 602163, 2012; in the data active = activation above about 7.5%;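 also: 0% = vehicle and 100% = reference activator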
AI-2 QS modul – Vibrio harveyi AI-2 quorum sensing modulators, primary screen, JMH597 strain, luminescence/OD600 ratio; Vibrio harveyi JMH597 AI-2 luminescence/OD600 ratio, 9 h; hits give low values; strain lacks LuxN and CqsS sensors; 0 = neutral-control median; activity change, % at 7.5 µM; 300,000 tested, 0.4% active; AID 2094, 2009; in the data active = activity change below about -75%, passing the limit was not always enough;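 also: luminescence divided by OD600 gain over 9 h not by final OD600 alone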
MsrA inhibitor – bovine MsrA enzyme inhibitors, primary screen, biochemical, absorbance, HTS; Methionine sulfoxide reductase A (Bos taurus); purified bovine MsrA, absorbance read-out; inhibition, % at 15.5 µM; 360,000 tested, 0.75% active; in the data active = inhibition above about 4.5%;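 also: 0% = vehicle wells with enzyme and 100% = reference inhibitor wells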
* marks the source's active call; other numbers are inactive results; ? = inconclusive; . = no result shown.

SMILES	AHR activator	TbMetRS inhib	HTR2A ag	bovine MsrA act	AI-2 QS modul	MsrA inhibitor
Cc1cc(-c2n[nH]c(=S)n2/N=C/c2c[nH]c3ccccc23)n[nH]1	7	0	-2	2	30	-1
O=C(NC(=S)Nc1ccccc1N1CCCC1)c1ccccc1Br	75*	-1	4	-7	5	0
COCC(C)n1c(SCC(=O)NC(=O)NC2CCCC2)nc2ccccc2c1=O (centres undefined)	1	0	-1	7	.	1
Cc1ccc(C(=O)NCCOc2ccc(Cl)cc2)cc1	-1	0	-4	-2	?	0
CCN(CC)S(=O)(=O)c1ccc(N2CCCC2)c(NC(=O)C2=NN(c3ccccc3)C(=O)CC2)c1	3	0	-2	0	.	0
O=S1(=O)N[C@@H](Cc2ccccc2)COc2cc(N3CCCCC3)ccc21	.	.	.	.	.	0
COc1cccc(C(=O)NC(=S)Nc2ccccc2N2CCCC2)c1	49*	0	-1	-4	17	-1
CCn1c(O)c(N=NC(=O)CNC(=O)c2ccco2)c2ccccc21	12	-1	-6	-7	10	1
CCOP(=O)(OCC)/C(=C/N1CCCCC1)NC(=O)c1ccccc1	64*	0	-5	-2	30	2
CN(Cc1ccccc1)C(=O)c1cc2cc(F)ccc2[nH]1	62*	3	-3	-3	-13	3
CCC(c1nnnn1CC1CCCO1)N(CCCO)Cc1cc2cccc(C)c2[nH]c1=O (centres undefined)	11	-1	8	-4	17	0
Cc1nc(-c2ccc(F)cc2)c(CC(=O)N(C)CC(=O)Nc2cccc(F)c2)s1	.	0	13	-1	.	0
CCc1nc2ccc(C(=O)NCCOc3ccc(OC)cc3)cn2c1N(C)Cc1cccs1	.	-1	-5	-9	.	-1
COC(=O)[C@@H](Cc1c[nH]c2ccccc12)NCc1ccc(B(O)O)cc1	.	-1	-5	-2	.	-1
O=C(CSc1nnc2c3ccccc3c3ccccc3c2n1)Nc1ccccc1F	68*	0	-2	-7	36	2
c1ccc2c(N3CCOCC3)nc(N3CCOCC3)nc2c1	2	-1	3	-11	18	1
C=CCOc1ccc(C(=O)Nc2ncn[nH]2)cc1	66*	-1	-1	-3	4	1
CCC/C(=N/NC(=O)c1ccc2c(c1)OCO2)c1cccs1	64*	0	1	-5	6	-1
COc1cc(OC)cc(C(=O)NNC(=O)CCNC(=O)c2ccc(Br)cc2)c1	3	0	3	0	.	0
Fc1ccc(NC(=S)Nc2ccc(Cl)cc2Cl)cc1	-2	.	.	.	8	2
O=[N+]([O-])c1ccccc1N(S(=O)(=O)c1ccccc1)S(=O)(=O)c1ccccc1	.	0	1	-4	.	0
Cc1cccc(NC(=O)c2cnc3sccn3c2=O)c1C	.	-1	-4	-3	24	1
CCOC(=O)Cc1c(C)nc2cc(-c3ccc(Cl)cc3)[nH]n2c1=O	58*	0	1	-3	11	0
CCN(C(=O)COC(=O)CCc1c[nH]c2ccccc12)c1c(N)n(Cc2ccccc2)c(=O)[nH]c1=O	1	-1	-7	-2	15	-2
CN1C(=O)CN(CCN2CC(=O)N(C)C(=O)C2)CC1=O	.	0	0	-2	.	-1
COc1cccc(Nc2nc(-c3sc(N)nc3C)cs2)c1	105*	1	2	-3	13	1
COC(=O)c1ccccc1NC1=C/C(=N\S(=O)(=O)c2cccs2)c2ccccc2C1=O	88*	0	-9	0	43	0
O=C(Nc1ccc2ccccc2c1)c1ccccc1F	13	0	-4	-3	15	0
